Screening results deposited in PubChem by The Scripps Research Institute Molecular Screening Center.
A selection: hits, their analogues and other compounds. The true share with any hit is near 3.1%.
OX1R antag-1: OX1R (HCRTR1) antagonists, primary screen, fluorescence, CHO/OX1R cells, Fluo-8 calcium, orexin A. Orexin/Hypocretin receptor type 1 (Homo sapiens), O43613. Fluo-8 calcium fluorescence. inhibition, % at 5 µM. 330,000 compounds, 0.43% hits. AID 434989, 2010;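 active = inhibition above its plate's threshold, mean inhibition of all tested compounds on the plate plus 3 SD, cut at about 37% in these data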;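 note: 0% = orexin A challenge wells and 100% = SB-334867-A antagonist wells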
GPR7 antag: GPR7 receptor antagonists, primary screen, cell-based, fluorescence, single concentration; GPR7-expressing cells, fluorescence antagonist assay; inhibition, % at 4.4 µM; 290,000 compounds, 1.1% hits; AID 1861, 2009; in the data active = inhibition above about 16%, passing the limit was not always enough;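 note: cells stimulated with the agonist NPW; 0% = agonist with vehicle and 100% = vehicle without agonist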
Target sequence (P48145 whole entry, looked up): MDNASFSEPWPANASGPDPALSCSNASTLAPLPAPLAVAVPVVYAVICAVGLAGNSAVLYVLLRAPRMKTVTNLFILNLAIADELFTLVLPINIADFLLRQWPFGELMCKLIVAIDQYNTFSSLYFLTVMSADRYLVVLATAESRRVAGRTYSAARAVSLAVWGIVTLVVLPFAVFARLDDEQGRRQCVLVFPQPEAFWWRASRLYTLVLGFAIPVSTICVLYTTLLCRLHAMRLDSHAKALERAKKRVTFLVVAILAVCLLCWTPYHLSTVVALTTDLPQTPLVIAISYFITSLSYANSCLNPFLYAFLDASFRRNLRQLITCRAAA
OX1R antag-2: antagonists of human orexin 1 receptor (OX1R); Orexin/Hypocretin receptor type 1 (Homo sapiens), O43613; OX1R-expressing cells, FRET antagonist read-out; inhibition, % at 6.6 µM; 330,000 compounds, 1.8% hits; AID 485270, 2010; in the data active = inhibition mostly above about 38%, no sharp cut-off; inactive = mostly below about 40%;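 note: 0% = agonist challenge alone and 100% = reference antagonist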
GalR3 antag: GalR3 antagonists in HEK293 cells, primary screen, cell-based, fluorescence readout | Galanin receptor type 3 (Homo sapiens), O60755 | HEK293 GalR3-CNG cAMP membrane potential fluorescence; galR3 body fused to GalR1 C-terminus | inhibition, % at 3 µM | 360,000 compounds, 0.44% hits;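 active = inhibition above the screen-wide average plus 3 SD, cut at about 13% in these data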;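 note: forskolin and galanin both at EC90 stimulate the cells; cAMP rise reported by CNG channel membrane potential dye signal; 0% = forskolin plus galanin with DMSO and 100% = forskolin alone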
CHO parental Ca: ATP-evoked calcium signal inhibitors, parental CHO, primary screen, counter-screen for OX1R antagonist project, cell-based, fluorescence, Fluo-8 calcium dye. inhibition, % at 5.6 µM. 330,000 compounds, 0.63% hits. AID 463079, 2010. parental CHO-K1, ATP-induced calcium, Fluo-8 fluorescence;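 active = inhibition above that plate's mean sample inhibition plus 3 SD, cut at about 26% in these data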;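 note: 0% = ATP-challenged DMSO wells and 100% = DMSO wells without ATP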
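Test system: parental CHO cells; detection: calcium-sensitive Fluo-8 fluorescence; evaluation: percent inhibition of calcium signal; also added: ATP as calcium-mobilizing challenge; repeats: one well per compound; control set: ATP-challenged DMSO wells low, unchallenged DMSO wells high; compound: single nominal dose of 5.6 µM per compound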
GalR3 conf: GalR3 antagonist hit confirmation, cell-based, fluorescence, triplicate | shares compounds with GalR3 antag | HEK293 GalR3 CNG cAMP biosensor, membrane potential fluorescence; galR3 fused to GalR1 carboxy tail; challenged with forskolin and galanin at EC90 | inhibition, % at 3 µM | 1,600 compounds, 59% hits;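 active = inhibition above the primary screen's cutoff, the mean inhibition of all screened compounds plus 3 SD, cut at about 13% in these data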;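 note: 0% = forskolin plus galanin and 100% = forskolin alone with DMSO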
CNG parental: nonspecific cAMP agonists in parental HEK-CNG cells, counter-screen for GalR3 antagonist project, cell-based, fluorescence, high throughput; 1,600 compounds, 10% hits; AID 652268, 2013; shares compounds with GalR3 antag; activation, % at 3 µM; HEK293-CNG parental cells, cAMP membrane potential fluorescence; normalised: DMSO wells 0%, forskolin wells 100%; in the data active = activation above about 1.3%
* = called active by the depositor; . = no result shown.

SMILES | OX1R antag-1 | GPR7 antag | OX1R antag-2 | GalR3 antag | CHO parental Ca | GalR3 conf | CNG parental
Fc1cc2ncn(Cc3ccccc3)c2cc1F | -17.6 | -7.3 | 10.7 | . | -12.7 | 2.5 | -0.1
Cc1nc(NCC2CC2)c2nnn(Cc3ccccc3)c2n1 | -17.9 | -7.0 | 9.8 | 18.4* | -5.8 | -1.8 | 0.2
OCC1OC(c2ccc(O)cc2O)C(O)C1O (configuration not stated) | . | . | . | -9.2 | . | . | .
O=C(O)Cc1csc(-c2cccc(F)c2)n1 | 2.6 | -10.9 | 12.9 | . | 5.9 | 0.2 | 0.1
CC(C)C(C(=O)NC1CCCC1)N1CCC(O)(c2ccc(Cl)cc2)CC1 (configuration not stated) | . | . | . | 2.7 | . | . | .
CCN(CC)S(=O)(=O)c1cccc(NC(=O)CNc2cccc(S(=O)(=O)N3CCCC3)c2)c1 | 28.2 | 10.8 | 25.4 | 103.8* | 56.9* | 113.2* | -0.5
CC(=O)c1ccc(OCCCC(=O)Nc2ccc(Cl)c(S(=O)(=O)N3CCOCC3)c2)cc1 | . | . | . | 87.2* | . | 92.7* | -0.7
CC(Oc1ccc(Cl)cc1Cl)c1ccnc2nc(N3CCOCC3)nn12 (configuration not stated) | -20.2 | -5.9 | 18.2 | . | -14.4 | 2.5 | 0.7
CC(Oc1ccc(Cl)cc1)/C(N)=N/O (configuration not stated) | 5.0 | -9.1 | 1.0 | 15.6* | -2.4 | 5.5 | -0.4
CC(C)(C)NC(=O)COC(=O)c1snc(C(=O)NC2CCCCC2)c1N | 26.1 | 9.2 | 53.5 | 100.8* | 12.0 | 123.2* | -0.7
O=C(OCc1cc(=O)oc2cc(O)ccc12)c1cc(S(=O)(=O)N2CCOCC2)ccc1F | -8.4 | . | 24.5 | 34.4* | 17.0 | 55.0* | 0.6
C[C@H](CO)N1C[C@H](C)[C@@H](CN(C)Cc2ccc3c(c2)OCCN3C)OCc2cnnn2CCCC1=O | . | . | . | -4.3 | . | . | .
Nc1[nH]c(C(=O)c2ccccc2)c(-c2cccc3ccccc23)c1C(=O)NC1CCCCC1 | . | . | . | -6.2 | . | . | .
CCCN1C(=O)c2[nH]nc(-c3cc(Cl)c(C)cc3O)c2C1c1ccc(O)c(OC)c1 (configuration not stated) | -23.3 | -8.6 | 13.4 | 20.5* | -25.1 | 3.7 | 0.1
CCCc1cc(=O)oc2c3c(cc(OCC(=O)NCc4ccncc4)c12)OC(C)(C)CC3 | -30.5 | 6.1 | 12.4 | 15.2* | -21.4 | 6.5 | 0.5
Cc1cc(O)c(C(=O)/C=C/c2cccc([N+](=O)[O-])c2)c(=O)o1 | -20.3 | -1.8 | 4.9 | -1.1 | -10.0 | . | .
CCn1c(CC(=O)Nc2ccc(Cl)c(Cl)c2)nnc1SCc1ccc(Cl)cc1 | -23.4 | -13.8 | 12.2 | 0.4 | -16.4 | . | .
COc1ccc(/C=C/C(=O)NC(=S)Nc2ccc(S(=O)(=O)N=C(N)N)cc2)cc1OC | -2.6 | -5.1 | 15.5 | -11.0 | 5.5 | . | .
COc1cc(/C=N/NC(N)=O)ccc1OCC(=O)Nc1ccc(C)c(C)c1 | -11.7 | -6.4 | 1.2 | 24.0* | -4.1 | 31.9* | -1.5
COc1ccc(NS(=O)(=O)c2ccc(-c3coc(C)n3)cc2)cc1OC | 38.9 | 18.3 | 26.9 | 85.4* | 50.3* | 100.1* | 0.0
COc1cc(/C=N/Nc2ccccn2)ccc1O | -12.6 | -16.4 | 4.8 | 3.3 | 0.7 | . | .
O=C(Oc1ccc(Br)cc1C(=O)/C=C/c1ccccc1F)c1ccco1 | 12.8 | 7.0 | 21.9 | 23.8* | -21.6 | 11.8 | 0.1
